Active and inactive are the calls of the source. No cut-off for these calls is given here.
Legend:
[1] = Inhibition of soybean 15-lipoxygenase by MBTH-DMAB method; parameters: species or system Glycine max
Outline: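 Test sample in ethanol was preincubated 5 min at room temperature with SLO (stock 4000 units/mL) in 50 mM phosphate, pH 7.0, with an ethanol control. Linoleic acid (Tween 20/KOH) started peroxidation. After 7 min, DMAB (solution A) and then MBTH with hemoglobin at pH 5.0 (solution B) developed colour. After 5 min more, 2% SDS stopped the reaction.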

[2] = target: T1, Polyunsaturated fatty acid lipoxygenase ALOX15 (Homo sapiens, UniProt P16050); assay: Inhibition of recombinant human 15-lipoxygenase by MBTH-DMAB method
T1 sequence (P16050 whole entry): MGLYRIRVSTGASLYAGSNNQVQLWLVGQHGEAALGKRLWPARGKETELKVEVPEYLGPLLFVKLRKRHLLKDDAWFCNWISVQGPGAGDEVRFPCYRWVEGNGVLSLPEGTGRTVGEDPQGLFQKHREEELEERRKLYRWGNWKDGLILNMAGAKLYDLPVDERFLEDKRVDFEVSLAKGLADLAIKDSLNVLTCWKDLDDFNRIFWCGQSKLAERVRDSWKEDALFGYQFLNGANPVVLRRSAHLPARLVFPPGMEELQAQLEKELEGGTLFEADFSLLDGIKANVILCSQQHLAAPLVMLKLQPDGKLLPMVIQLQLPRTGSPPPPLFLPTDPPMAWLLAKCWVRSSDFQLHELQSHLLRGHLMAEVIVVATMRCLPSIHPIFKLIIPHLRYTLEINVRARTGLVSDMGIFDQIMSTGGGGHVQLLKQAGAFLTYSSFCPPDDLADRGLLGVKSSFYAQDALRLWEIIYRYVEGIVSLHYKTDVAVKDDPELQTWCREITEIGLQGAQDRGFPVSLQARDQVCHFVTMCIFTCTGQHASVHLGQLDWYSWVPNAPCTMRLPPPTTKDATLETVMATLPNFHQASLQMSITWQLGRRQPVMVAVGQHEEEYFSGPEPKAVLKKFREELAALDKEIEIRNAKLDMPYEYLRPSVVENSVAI

Glycine max = assay: Competitive inhibition of soybean 15-lipoxygenase at 1.25 to 5 uM by Lineweaver-Burk plot
Outline: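 Soybean 15-lipoxygenase activity was read by the MBTH–DMAB end-point method at linoleic acid levels of 25, 50, 100 and 200, plotted as double-reciprocal (Lineweaver–Burk) curves with and without inhibitor.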

| Compound | IC50 [1] | IC50 [2] | inhibition (Glycine max) |
| --- | --- | --- | --- |
| CC(C)=CCC/C(C)=C/CC/C(C)=C/COc1cccc2ccc(=O)oc12 | 5.8 µM | – | – |
| CC(C)=CCC/C(C)=C/CC/C(C)=C/COc1cccc2oc(=O)ccc12 | 0.8 µM | 3.6 µM | – |
| CC(C)=CCC/C(C)=C/COc1ccc2ccc(=O)oc2c1 [AURAPTENE] | 6.3 µM | – | – |
| O=C(O)/C=C/c1ccc(O)c(O)c1 [CAFFEIC ACID] | 39.4 µM | – | – |
| CC(C)=CCC/C(C)=C/COc1cccc2ccc(=O)oc12 | 8.1 µM | – | – |
| CC(C)=CCC/C(C)=C/CC/C(C)=C/COc1cc2ccccc2oc1=O | 1.7 µM | > 50 µM | Active |
| Cc1nc(N2CCN(C)CC2)nc2c1Nc1ccccc1S2 | 21.2 µM | – | – |
| CC(C)=CCC/C(C)=C/COc1cccc2oc(=O)ccc12 | 2.8 µM | – | – |
| CC(C)=CCC/C(C)=C/COc1cc(=O)oc2ccccc12 | 5.6 µM | 42.6 µM | – |
| CC(C)=CCOc1cccc2ccc(=O)oc12 | 46.5 µM | – | – |
| CC(C)=CCC/C(C)=C/COc1ccc2oc(=O)ccc2c1 | 9.6 µM | 6.8 µM | – |
| CC(C)=CCC/C(C)=C/COc1cc2ccccc2oc1=O | 4.7 µM | > 100 µM | – |
| CC(C)=CCOc1cccc2oc(=O)ccc12 | 39.8 µM | – | – |
| CC(C)=CCOc1cc(=O)oc2ccccc12 | 43.9 µM | – | – |
| CC(C)=CCOc1ccc2ccc(=O)oc2c1 [7-PRENYLOXYCOUMARIN] | 60.4 µM | – | – |
| CC(C)=CCC/C(C)=C/CC/C(C)=C/COc1cc(=O)oc2ccccc12 | 3.5 µM | – | – |
| CC(C)=CCC/C(C)=C/CC/C(C)=C/COc1ccccc1 [FARNESYL PHENYL ETHER] | 2.7 µM | > 50 µM | – |
| CC(C)=CCOc1ccc2oc(=O)ccc2c1 | 69.4 µM | – | – |
| CC(C)=CCC/C(C)=C/CC/C(C)=C/COc1ccc2ccc(=O)oc2c1 [UMBELLIPRENIN] | 3.1 µM | – | – |
| CC(C)=CCC/C(C)=C/CC/C(C)=C/COc1ccc2oc(=O)ccc2c1 | 2.1 µM | 1.3 µM | – |
| CC(C)=CCOc1cc2ccccc2oc1=O | 54.4 µM | – | – |

Reference: ChEMBL document CHEMBL2086242, “Synthesis and SAR studies of mono O-prenylated coumarins as potent 15-lipoxygenase inhibitors” (Eur J Med Chem, 2012)
